Experimental data published in ChEMBL document CHEMBL1144242, “Synthesis and antituberculosis activity of 5-methyl/trifluoromethoxy-1H-indole-2,3-dione 3-thiosemicarbazone derivatives” (Bioorg Med Chem, 2008).
Converted amounts (≈) assume the structure as drawn.

system: not listed separately; assay: Selectivity index, ratio of IC50 for african green monkey Vero cells to IC90 for Mycobacterium tuberculosis H37Rv; format: toxicity, cell-based; conditions: read-out: Selectivity Index
How it was run: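 SI = VERO cell IC50 / M. tuberculosis H37Rv MIC. VERO cells exposed 72 h at concentrations up to 10x the H37Rv MIC; viability by MTT (CellTiter 96); IC50 from dose-response curve fit. MIC from MABA against H37Rv in BACTEC 12B medium, 37 °C, 90% fluorescence reduction defining IC90.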

Going from `O=C1Nc2ccc(OC(F)(F)F)cc2/C1=N/NC(=S)Nc1ccc(Br)cc1` to `O=C1Nc2ccc(OC(F)(F)F)cc2/C1=N/NC(=S)Nc1ccc(F)cc1`, the selectivity ratio falls from 3.77 to 1.64.

Going from `Cc1ccc2c(c1)/C(=N/NC(=S)Nc1ccccc1)C(=O)N2` to `Cc1ccc2c(c1)/C(=N/NC(=S)Nc1cccc(Br)c1)C(=O)N2`, the selectivity ratio falls from 0.742 to 0.473.

First: CCCCNC(=S)N/N=C1\C(=O)Nc2ccc(C)cc21
Second: Cc1ccc2c(c1)/C(=N/NC(=S)NC1CCCCC1)C(=O)N2
The selectivity ratio of the first is higher: 4.82 for the first, 1.98 for the second.

Compared with `Cc1ccc2c(c1)/C(=N/NC(=S)Nc1ccc(F)cc1)C(=O)N2`, `Cc1ccc2c(c1)/C(=N/NC(=S)Nc1ccc(Cl)cc1)C(=O)N2` is higher in selectivity ratio: less than 0.123 for the first, 3.46 for the second.

Going from `O=C1/C(=N\NC(=S)Nc2ccc(F)cc2)c2cc(OC(F)(F)F)ccc2N1CN1CCOCC1` to `O=C1/C(=N\NC(=S)Nc2ccc(Cl)cc2)c2cc(OC(F)(F)F)ccc2N1CN1CCOCC1`, the selectivity ratio rises from 0.784 to 3.19.

Compared with `O=C1/C(=N\NC(=S)Nc2ccc(Br)cc2)c2cc(OC(F)(F)F)ccc2N1CN1CCOCC1`, `O=C1/C(=N\NC(=S)NC2CCCCC2)c2cc(OC(F)(F)F)ccc2N1CN1CCOCC1` is higher in selectivity ratio: 2.46 for the first, 4.12 for the second.

Going from `O=C1Nc2ccc(OC(F)(F)F)cc2/C1=N/NC(=S)Nc1ccc(Cl)cc1` to `CO[C@H]1/C=C/O[C@@]2(C)Oc3c(C)c(O)c4c(O)c(c(/C=N/N5CCN(C)CC5)c(O)c4c3C2=O)NC(=O)/C(C)=C\C=C\[C@H](C)[C@H](O)[C@@H](C)[C@@H](O)[C@@H](C)[C@H](OC(C)=O)[C@@H]1C` [RIFAMPIN], the selectivity ratio rises from 4.2 to greater than 800.

system: Mycobacterium tuberculosis; assay: Antitubercular activity against Mycobacterium tuberculosis H37Rv after 4 days by microplate alamar blue assay; format: functional; conditions: 96 h
How it was run: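 M. tuberculosis H37Rv (ATCC 27294) in BACTEC 12B medium by MABA; 10 twofold dilutions, usually 100 to 0.19 µg/mL; final titer as printed; 37 °C, Alamar Blue added from day 4 once control wells turned pink, read 24 h later (ex 530/em 590 nm). MIC: lowest concentration giving 90% fluorescence reduction vs controls, taken as IC90 from dose-response curve fit.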

`CCCCNC(=S)N/N=C1\C(=O)N(CN2CCOCC2)c2ccc(OC(F)(F)F)cc21` and `CCNC(=S)N/N=C1\C(=O)N(CN2CCOCC2)c2ccc(OC(F)(F)F)cc21` cannot be ordered by IC90: greater than 100 µg/mL for the first, greater than 100 µg/mL for the second.

`O=C1Nc2ccc(OC(F)(F)F)cc2/C1=N/NC(=S)Nc1ccc(Br)cc1` and `O=C1Nc2ccc(OC(F)(F)F)cc2/C1=N/NC(=S)Nc1ccc(F)cc1` are within 1.5-fold of each other in IC90: 1.53 µg/mL (≈ 3.33 µM) for the first, 1.55 µg/mL (≈ 3.88 µM) for the second.

`CN1C(=O)/C(=N\NC(=S)NC2CCCCC2)c2cc(OC(F)(F)F)ccc21` and `O=C1Nc2ccc(OC(F)(F)F)cc2/C1=N/NC(=S)NC1CCCCC1` cannot be ordered by IC90: greater than 100 µg/mL for the first, greater than 100 µg/mL for the second.

`CCCCNC(=S)N/N=C1\C(=O)N(C)c2ccc(OC(F)(F)F)cc21` and `CCNC(=S)N/N=C1\C(=O)N(C)c2ccc(OC(F)(F)F)cc21` cannot be ordered by IC90: greater than 100 µg/mL for the first, greater than 100 µg/mL for the second.

`Cc1ccc2c(c1)/C(=N/NC(=S)Nc1ccc(Br)cc1)C(=O)N2C` and `Cc1ccc2c(c1)/C(=N/NC(=S)Nc1ccc(F)cc1)C(=O)N2C` cannot be ordered by IC90: greater than 100 µg/mL for the first, greater than 100 µg/mL for the second.

`CNC(=S)N/N=C1\C(=O)N(CN2CCOCC2)c2ccc(OC(F)(F)F)cc21` and `C=CCNC(=S)N/N=C1\C(=O)N(CN2CCOCC2)c2ccc(OC(F)(F)F)cc21` cannot be ordered by IC90: greater than 100 µg/mL for the first, greater than 100 µg/mL for the second.

`CN1C(=O)/C(=N\NC(=S)Nc2ccc(Cl)cc2)c2cc(OC(F)(F)F)ccc21` and `CN1C(=O)/C(=N\NC(=S)Nc2ccc(F)cc2)c2cc(OC(F)(F)F)ccc21` cannot be ordered by IC90: greater than 100 µg/mL for the first, greater than 100 µg/mL for the second.

`C=CCNC(=S)N/N=C1\C(=O)Nc2ccc(OC(F)(F)F)cc21` and `CCNC(=S)N/N=C1\C(=O)Nc2ccc(OC(F)(F)F)cc21` cannot be ordered by IC90: greater than 100 µg/mL for the first, greater than 100 µg/mL for the second.

`O=C1Nc2ccc(OC(F)(F)F)cc2/C1=N/NC(=S)NCc1ccccc1` and `O=C1Nc2ccc(OC(F)(F)F)cc2/C1=N/NC(=S)Nc1ccccc1` cannot be ordered by IC90: greater than 100 µg/mL for the first, greater than 100 µg/mL for the second.

`CCCCNC(=S)N/N=C1\C(=O)N(C)c2ccc(C)cc21` and `CCNC(=S)N/N=C1\C(=O)N(C)c2ccc(C)cc21` cannot be ordered by IC90: greater than 100 µg/mL for the first, greater than 100 µg/mL for the second.

Going from `Cc1ccc2c(c1)/C(=N/NC(=S)Nc1ccccc1)C(=O)N2` to `Cc1ccc2c(c1)/C(=N/NC(=S)NCc1ccccc1)C(=O)N2`, the IC90 rises from 1.43 µg/mL (≈ 4.62 µM) to greater than 100 µg/mL.

`CN1C(=O)/C(=N\NC(=S)NCc2ccccc2)c2cc(OC(F)(F)F)ccc21` and `CN1C(=O)/C(=N\NC(=S)Nc2ccccc2)c2cc(OC(F)(F)F)ccc21` cannot be ordered by IC90: greater than 100 µg/mL for the first, greater than 100 µg/mL for the second.

`CNC(=S)N/N=C1\C(=O)N(C)c2ccc(C)cc21` and `C=CCNC(=S)N/N=C1\C(=O)N(C)c2ccc(C)cc21` cannot be ordered by IC90: greater than 100 µg/mL for the first, greater than 100 µg/mL for the second.

`CNC(=S)N/N=C1\C(=O)Nc2ccc(C)cc21` and `CCNC(=S)N/N=C1\C(=O)Nc2ccc(C)cc21` cannot be ordered by IC90: greater than 100 µg/mL for the first, greater than 100 µg/mL for the second.

`COc1ccc(NC(=S)N/N=C2\C(=O)N(CN3CCOCC3)c3ccc(OC(F)(F)F)cc32)cc1` and `Cc1ccc(NC(=S)N/N=C2\C(=O)N(CN3CCOCC3)c3ccc(OC(F)(F)F)cc32)cc1` cannot be ordered by IC90: greater than 100 µg/mL for the first, greater than 100 µg/mL for the second.

Compared with `CCCCNC(=S)N/N=C1\C(=O)Nc2ccc(C)cc21`, `C=CCNC(=S)N/N=C1\C(=O)Nc2ccc(C)cc21` is higher in IC90: 0.911 µg/mL (≈ 3.14 µM) for the first, greater than 100 µg/mL for the second.

Compared with `Cc1ccc2c(c1)/C(=N/NC(=S)NC1CCCCC1)C(=O)N2`, `Cc1ccc2c(c1)/C(=N/NC(=S)NC1CCCCC1)C(=O)N2C` is higher in IC90: 0.795 µg/mL (≈ 2.51 µM) for the first, greater than 100 µg/mL for the second.

`Cc1ccc(NC(=S)N/N=C2\C(=O)N(C)c3ccc(C)cc32)cc1` and `Cc1ccc2c(c1)/C(=N/NC(=S)Nc1ccc(Cl)cc1)C(=O)N2C` cannot be ordered by IC90: greater than 100 µg/mL for the first, greater than 100 µg/mL for the second.

`CCCCNC(=S)N/N=C1\C(=O)Nc2ccc(OC(F)(F)F)cc21` and `CNC(=S)N/N=C1\C(=O)Nc2ccc(OC(F)(F)F)cc21` cannot be ordered by IC90: greater than 100 µg/mL for the first, greater than 100 µg/mL for the second.

First: Cc1ccc2c(c1)/C(=N/NC(=S)Nc1ccc(F)cc1)C(=O)N2
Second: Cc1ccc(NC(=S)N/N=C2\C(=O)Nc3ccc(C)cc32)cc1
The IC90 of the first is lower: 1.59 µg/mL (≈ 4.83 µM) for the first, greater than 100 µg/mL for the second.

`O=C1/C(=N\NC(=S)NCc2ccccc2)c2cc(OC(F)(F)F)ccc2N1CN1CCOCC1` and `O=C1/C(=N\NC(=S)Nc2ccccc2)c2cc(OC(F)(F)F)ccc2N1CN1CCOCC1` cannot be ordered by IC90: greater than 100 µg/mL for the first, greater than 100 µg/mL for the second.

First: Cc1ccc(NC(=S)N/N=C2\C(=O)Nc3ccc(OC(F)(F)F)cc32)cc1
Second: O=C1Nc2ccc(OC(F)(F)F)cc2/C1=N/NC(=S)Nc1ccc(Cl)cc1
The IC90 of the first is higher: greater than 100 µg/mL for the first, 1.52 µg/mL (≈ 3.67 µM) for the second.

First: Cc1ccc2c(c1)/C(=N/NC(=S)Nc1ccc([N+](=O)[O-])cc1)C(=O)N2
Second: Cc1ccc2c(c1)/C(=N/NC(=S)Nc1ccc(Cl)cc1)C(=O)N2
The IC90 of the first is higher: greater than 100 µg/mL for the first, 3.57 µg/mL (≈ 10.3 µM) for the second.

`O=C1/C(=N\NC(=S)Nc2ccc(F)cc2)c2cc(OC(F)(F)F)ccc2N1CN1CCOCC1` and `O=C1/C(=N\NC(=S)Nc2ccc(Cl)cc2)c2cc(OC(F)(F)F)ccc2N1CN1CCOCC1` are within 1.5-fold of each other in IC90: 3.06 µg/mL (≈ 6.15 µM) for the first, 3.04 µg/mL (≈ 5.92 µM) for the second.

`Cc1ccc(NC(=S)N/N=C2\C(=O)N(C)c3ccc(OC(F)(F)F)cc32)cc1` and `CN1C(=O)/C(=N\NC(=S)Nc2ccc(Br)cc2)c2cc(OC(F)(F)F)ccc21` cannot be ordered by IC90: greater than 100 µg/mL for the first, greater than 100 µg/mL for the second.

`C=CCNC(=S)N/N=C1\C(=O)N(C)c2ccc(OC(F)(F)F)cc21` and `CNC(=S)N/N=C1\C(=O)N(C)c2ccc(OC(F)(F)F)cc21` cannot be ordered by IC90: greater than 100 µg/mL for the first, greater than 100 µg/mL for the second.

`Cc1ccc2c(c1)/C(=N/NC(=S)Nc1ccccc1Br)C(=O)N2C` and `Cc1ccc2c(c1)/C(=N/NC(=S)Nc1ccccc1)C(=O)N2C` cannot be ordered by IC90: greater than 100 µg/mL for the first, greater than 100 µg/mL for the second.

`Cc1ccc2c(c1)/C(=N/NC(=S)Nc1ccc([N+](=O)[O-])cc1)C(=O)N2C` and `CN1C(=O)/C(=N\NC(=S)Nc2ccc([N+](=O)[O-])cc2)c2cc(OC(F)(F)F)ccc21` cannot be ordered by IC90: greater than 100 µg/mL for the first, greater than 100 µg/mL for the second.

`Cc1ccc2c(c1)/C(=N/NC(=S)NCc1ccccc1)C(=O)N2C` and `Cc1ccc2c(c1)/C(=N/NC(=S)Nc1cccc(Br)c1)C(=O)N2C` cannot be ordered by IC90: greater than 100 µg/mL for the first, greater than 100 µg/mL for the second.

`O=C1Nc2ccc(OC(F)(F)F)cc2/C1=N/NC(=S)Nc1ccc([N+](=O)[O-])cc1` and `COc1ccc(NC(=S)N/N=C2\C(=O)Nc3ccc(OC(F)(F)F)cc32)cc1` cannot be ordered by IC90: greater than 100 µg/mL for the first, greater than 100 µg/mL for the second.

Going from `O=C1/C(=N\NC(=S)Nc2ccc(Br)cc2)c2cc(OC(F)(F)F)ccc2N1CN1CCOCC1` to `O=C1/C(=N\NC(=S)Nc2ccc([N+](=O)[O-])cc2)c2cc(OC(F)(F)F)ccc2N1CN1CCOCC1`, the IC90 rises from 3.03 µg/mL (≈ 5.43 µM) to greater than 100 µg/mL.

First: Cc1ccc2c(c1)/C(=N/NC(=S)Nc1cccc(Br)c1)C(=O)N2
Second: Cc1ccc2c(c1)/C(=N/NC(=S)Nc1ccc(Br)cc1)C(=O)N2
The IC90 of the first is lower: 1.49 µg/mL (≈ 3.83 µM) for the first, greater than 100 µg/mL for the second.

First: O=C1/C(=N\NC(=S)NC2CCCCC2)c2cc(OC(F)(F)F)ccc2N1CN1CCOCC1
Second: Cc1ccc2c(c1)/C(=N/NC(=S)Nc1ccccc1Br)C(=O)N2
The IC90 of the first is lower: 5.69 µg/mL (≈ 11.7 µM) for the first, greater than 100 µg/mL for the second.
